The source of these data is ChEMBL document CHEMBL3243965, “Potential antiinflammatory compounds. 1. Antiinflammatory phenylpiperidine derivatives” (J Med Chem, 1979).

The subject of data set [1] is Rattus norvegicus. Kind of data set: Antiinflammatory activity in Wistar rat assessed as inhibition of carrageenan-induced paw swelling at 2 x 100 mg/kg, po administered 0.5 to 3 hrs prior to carrageenan challenge measured after 2.5 hrs by plethysmographic analysis relative to control. In kind it is functional. Particulars: for inhibition in vivo at 100 mg/kg: Rattus norvegicus, Wistar. The procedure, abridged:
(§1)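 Female Wistar rats (in-house bred, 140–170 g; groups of four) were dosed orally twice, 3 and 0.5 h before a plantar injection of 0.1 mL 1% carrageenan in 0.9% saline into the right hind foot. Both feet were measured by mercury-displacement plethysmography 2.5 h later, and the right-minus-left difference was taken. Group mean % inhibition was calculated against ten concurrent saline-dosed controls, with significance at p < 0.02.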
(In the carrageenan paw model, swelling and tenderness develop within hours.)

Data set [2] in a line: Toxicity in po dosed mouse. The data set is classed as organism-based. Particulars: in vivo.
For data set [3], the system named is Rattus norvegicus. The experiment in a line: Antiinflammatory activity in Wistar rat assessed as inhibition of carrageenan-induced paw swelling at 2 x 50 mg/kg, po administered 0.5 to 3 hrs prior to carrageenan challenge measured after 2.5 hrs by plethysmographic analysis relative to control. The data set is classed as functional. The procedure, abridged: as §1

Data set [4] concerns Rattus norvegicus. Kind of data set: Antiinflammatory activity in Wistar rat assessed as inhibition of carrageenan-induced paw swelling at 100 mg/kg, po administered 0.5 to 3 hrs prior to carrageenan challenge measured after 2.5 hrs by plethysmographic analysis relative to control. In kind it is functional. The procedure, abridged:
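Groups of four female Wistar rats (140–170 g) were dosed orally twice (2 × 50 or 2 × 100 mg/kg), at 3 and 0.5 h before plantar injection of 0.1 mL 1% carrageenan in 0.9% saline into the right hind foot. Right minus left foot volume was read by mercury-displacement plethysmograph at 2.5 h. Mean group swelling was expressed as % inhibition versus ten concurrent saline-dosed controls; significance p < 0.02.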

The test system of a further data set is Canis familiaris. Kind of data set: Toxicity in dog at 150 mg/kg. In kind it is organism-based, Canis lupus familiaris. Also noted: dose 150 mg/kg. Particulars: in vivo.

The source made the active and inactive calls. The calls are words filed in the database; no cut-off is given here.

As to `CC(CN(C)C)c1ccc(N2CCCCC2)cc1.Cl` (stereo unspecified), the inhibition in vivo at 100 mg/kg in the data set on Rattus norvegicus [1] turned out to be 70%. For the same compound, in data set [2], the LD50 is 600 mg/kg.
On the same counts, the results for `O=C(Cc1ccc(N2CCCCC2)cc1)NCCc1ccc(N2CCCCC2)cc1` are 22% and 1600 mg/kg.
As for `CC(C)(CN)c1ccc(N2CCCCC2)cc1.O=C(O)CCC(=O)O`, the LD50 in data set [2] stood at 400 mg/kg. Besides, in the data set with Rattus norvegicus [3], the inhibition in vivo at 50 mg/kg was found to be 34%.
The corresponding values for `CC(C(=O)O)c1ccc(N2CCCCC2)cc1` (stereo unspecified) are 800 mg/kg and 68%.
On the same counts, the results for `CNCCc1ccc(N2CCCCC2)cc1.O=C(O)CCC(=O)O` are 600 mg/kg and 33%.
For `NCCc1ccc(N2CCCCC2)cc1.O=C(O)O`, in the data set on Rattus norvegicus [1], the “inhibition (INH)” value was determined as 54%. In addition, the LD50 in data set [2] was determined as 800 mg/kg.
As for `NCCCCCCc1ccc(N2CCCCC2)cc1.O=C(O)CCC(=O)O`, in the data set on Rattus norvegicus [1], the inhibition in vivo at 100 mg/kg was 57%. The same compound had an LD50 in data set [2] of 1200 mg/kg.
`Cl.NCCc1ccc(N2CCCCC2)c(Cl)c1`: the LD50 in data set [2] came to 800 mg/kg. For the same compound, in the data set with Rattus norvegicus [4], the inhibition in vivo at 100 mg/kg turned out to be 58%.
`Cl.[2H]C([2H])(N)C(C)c1ccc(N2CCCCC2)cc1` (stereo unspecified): the LD50 in data set [2] is 600 mg/kg. Moreover, the inhibition in vivo at 50 mg/kg in the data set on Rattus norvegicus [3] was found to be 47%.
With `NCCCCc1ccc(N2CCCCC2)c(Cl)c1.O=C(O)CCC(=O)O`, the inhibition in vivo at 100 mg/kg with Rattus norvegicus [1] is 71%. The LD50 in data set [2] is 1600 mg/kg.
Turning to `CC(C)(O)c1ccc(N2CCCCC2)cc1`, in data set [2], the LD50 came to 600 mg/kg. The inhibition entry in the data set with Rattus norvegicus [3] (at 50 mg/kg) is “inactive”.
With `Cl.NCCc1ccc(N2CCCCC2)cc1`, the inhibition in vivo at 100 mg/kg with Rattus norvegicus [1] (po) came to 55%. This compound also displayed an LD50 in data set [2] of 1200 mg/kg.
In the case of `O=C(NCCc1ccc(N2CCCCC2)cc1)C(F)(F)F`, the inhibition in vivo at 100 mg/kg in the data set with Rattus norvegicus [1] stood at 60%. Besides, in data set [2], the LD50 is 1600 mg/kg.
`Cl.NCCc1cccc(N2CCCCC2)c1` showed an LD50 in data set [2] of 600 mg/kg. Moreover, the inhibition in vivo at 50 mg/kg in the data set with Rattus norvegicus [3] stood at 39%.
With `OCCc1ccc(N2CCCCC2)cc1`, the inhibition in vivo at 100 mg/kg with Rattus norvegicus [1] is 51%. Moreover, the LD50 in data set [2] stood at 1200 mg/kg.
As to `CCCCC1C(=O)N(c2ccccc2)N(c2ccccc2)C1=O` [PHENYLBUTAZONE], the inhibition in vivo at 100 mg/kg in the data set on Rattus norvegicus [1] stood at 50%.
`CC(N)Cc1ccc(N2CCCCC2)cc1.O=C(O)CCC(=O)O` (stereo unspecified): the 50% lethal dose (LD50) in data set [2] worked out at 600 mg/kg. The inhibition in vivo at 50 mg/kg in the data set with Rattus norvegicus [3] worked out at 33%.
For `C[C@]12CCC(=O)C=C1CC[C@@H]1[C@@H]2[C@@H](O)C[C@@]2(C)[C@H]1CC[C@]2(O)C(=O)CO` [HYDROCORTISONE], the inhibition in vivo at 50 mg/kg in the data set with Rattus norvegicus [3] amounted to 35%.
Take `NCC(C(=O)O)c1ccc(N2CCCCC2)cc1` (stereo unspecified): in the data set with Rattus norvegicus [1], the inhibition in vivo at 100 mg/kg was 40%. Also, the LD50 in data set [2] is more than 1600 mg/kg.
The corresponding values for `CC(CO)c1ccc(N2CCCCC2)cc1` (stereo unspecified) are 71% and 1600 mg/kg.
Turning to `O=C(O)Cc1ccc(N2CCCCC2)c(Cl)c1`, the inhibition in vivo at 100 mg/kg in the data set with Rattus norvegicus [1] is 43%. In addition, the LD50 in data set [2] worked out at 800 mg/kg.
In data set [2], `CC(C)c1ccc(N2CCCCC2)cc1.Cl` yielded an LD50 of 1200 mg/kg. For the same compound, the inhibition in vivo at 50 mg/kg in the data set on Rattus norvegicus [3] worked out at 30%.
On to `CC(CN)c1cccc(N2CCCCC2)c1` (stereo unspecified), for which, in the data set with Rattus norvegicus [1] (at 100 mg/kg), the inhibition result is “inactive”. This compound also displayed a median lethal dose (LD50) in data set [2] of 600 mg/kg.
As for `NCCCCc1ccc(N2CCCCC2)cc1.O=C(O)O`, the inhibition in vivo at 100 mg/kg with Rattus norvegicus [1] amounted to 54%. The compound also showed an LD50 in data set [2] of 600 mg/kg.
For `O=C(O)Cc1ccc(N2CCCCC2)cc1`, in the data set on Rattus norvegicus [1], the inhibition in vivo at 100 mg/kg is 51%. In addition, the LD50 in data set [2] turned out to be 800 mg/kg.
`CC(CN)c1ccc(N2CCCCC2)c(Cl)c1.Cl` (stereo unspecified) displayed an LD50 in data set [2] of 600 mg/kg. Further, in the data set on Rattus norvegicus [3], the inhibition in vivo at 50 mg/kg was 39%.
Turning to `CN(CCc1ccc(N2CCCCC2)cc1)C(=O)C(F)(F)F.Cl`, the inhibition in vivo at 100 mg/kg with Rattus norvegicus [1] was found to be 38%. In data set [2], this compound registered an LD50 of 1600 mg/kg.
Turning to `CC(CN)c1ccc(N2CCCCC2)cc1.Cl` (stereo unspecified), the LD50 in data set [2] stood at 600 mg/kg. In addition, the Activity result in the data set on Canis familiaris was “Toxic”. The inhibition in vivo at 50 mg/kg in the data set with Rattus norvegicus [3] was 57%.
Consider `CC(C(=O)O)c1ccc(N2CCCCC2)c(Cl)c1` (stereo unspecified), for which the inhibition in vivo at 100 mg/kg with Rattus norvegicus [1] amounted to 53%. Besides, the LD50 in data set [2] came to 1200 mg/kg.
Regarding `c1cc(N2CCCCC2)ccc1CCN1CCCCC1`, in data set [2], the LD50 was determined as 400 mg/kg. For the same compound, the inhibition in vivo at 50 mg/kg in the data set with Rattus norvegicus [3] amounted to 46%.
The corresponding values for `CC(CNC(=O)C(F)(F)F)c1ccc(N2CCCCC2)cc1` (stereo unspecified) are 600 mg/kg and 32%.

A word on the inhibition in vivo: it is the change of the read-out against control, counted positive when it falls. The LD50 is the dose at which mortality reaches 50%. Low readings indicate a more toxic substance, high ones a less toxic substance.
